Assay results collected from several papers.
Protocols differ between the studies behind these lines. pIC50: −log10 of the molar value.
Cell line: K562
Effect on: cell growth or viability

`COc1ccc(Nc2ncnc3c2ncn3Cc2ccc(C(=O)Nc3ccccc3N)cc2)cc1` gave a pIC50 of < 4.30 (MTT; 72 h).
`FC(F)(F)c1ccc(-c2cc(CNc3cccc4cccnc34)on2)cc1` gave a pIC50 of < 4.00 (MTS; 72 h).
`COc1cccc2c1C(=O)c1c(O)c3c(c(O)c1C2=O)C[C@@](O)(C(=O)CO)C[C@@H]3O[C@H]1C[C@H](N)[C@H](O)[C@H](C)O1` gave a pIC50 of 6.89 (96 h).
With `O=C(NO)c1ccc(Cn2cnc3c(Nc4ccc(Br)cc4F)ncnc32)cc1` the pIC50 was 5.29 (MTT; 72 h).
With `O=c1cc(OCc2cc(-c3ccc(Cl)cc3Cl)no2)c2ccccc2o1` the pIC50 was < 4.00 (MTS; 72 h).
`CN1CCC(NC2CCc3[nH]c4c(C(N)=O)ccc(-c5ccccc5Cl)c4c3C2)CC1` (stereo not shown) has a pIC50 of 7.67.
The pIC50 of `CC(C)[C@@H]1NC(=O)/C(=C/c2cnc[nH]2)NC1=O` is reported as < 4.82 (MTT).
`O=C(NO)c1ccc(Cn2cnc3c(Nc4cccc([N+](=O)[O-])c4)ncnc32)cc1` gave a pIC50 of 4.98 (MTT; 72 h).
`CC(C)[C@@H]1NC(=O)[C@H](Cc2c[nH]cn2)NC1=O` has a pIC50 of < 4.82 (MTT).
`c1ccc(-c2cc(CNc3cccc4cccnc34)on2)cc1` gave a pIC50 of < 4.00 (MTS; 72 h).
